{"source": "ChEMBL document CHEMBL1671838", "about": "“Discovery of MK-1220: A Macrocyclic Inhibitor of Hepatitis C Virus NS3/4A Protease with Improved Preclinical Plasma Exposure” (ACS Med Chem Lett, 2011)", "key": {"[1]": {"test_system": "Hepatitis C virus", "assay": "Antiviral activity against HCV1b con1 infected in human HuH7 cells assessed as inhibition of viral replication after 24 hrs in presence of 10% fetal bovine serum", "format": "functional, organism-based, Hepacivirus hominis", "details": "Con1, Huh-7, 24 h", "outline": "(§1)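 Cell-based HCV replicon assay giving IC50. Genotype 1b replicon run with 10% fetal bovine serum or with 50% normal human serum. Genotype 2a replicon run with 10% FBS.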"}, "[2]": {"test_system": "Hepatitis C virus", "assay": "Antiviral activity against HCV1b con1 infected in human HuH7 cells assessed as inhibition of viral replication after 24 hrs in presence of 50% normal human serum", "format": "functional, organism-based, Hepacivirus hominis", "details": "Con1, Huh-7, 24 h", "outline": "as §1"}, "[3]": {"assay": "Clearance in Sprague-Dawley rat at 2 mg/kg, iv", "format": "ADME, organism-based", "parameters": "dose 2 mg/kg, route intravenous", "details": "in vivo", "outline": "(§2)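 IV PK: 2 mg/kg dosed intravenously in DMSO to rat (n = 4) and dog (n = 2).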"}, "[4]": {"assay": "Half life in Sprague-Dawley rat at 2 mg/kg, iv", "format": "ADME, organism-based", "parameters": "dose 2 mg/kg, route intravenous", "details": "in vivo", "outline": "as §2"}, "[5]": {"assay": "Bioavailability in Sprague-Dawley rat at 2 mg/kg, iv and 5 mg/kg, po", "format": "ADME, organism-based", "details": "in vivo", "outline": "(§3)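 Bioavailability derived from IV dosing at 2 mg/kg in DMSO (rat n = 4, dog n = 2) and PO dosing at 5 mg/kg in 10% Tween (rat n = 3, dog n = 2).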"}, "[6]": {"assay": "Cmax in Sprague-Dawley rat at 5 mg/kg, po", "format": "ADME, organism-based", "parameters": "dose 5 mg/kg, route oral", "details": "in vivo", "outline": "(§4)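 Oral PK study: 5 mg/kg PO in 10% Tween. Rat n = 3, dog n = 2. Plasma exposure was measured in both species, and dog liver levels were measured at 2 h and 26 h after dosing.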"}, "[7]": {"assay": "AUC in Sprague-Dawley rat at 5 mg/kg, po", "format": "ADME, organism-based", "parameters": "dose 5 mg/kg, route oral", "details": "plasma", "outline": "as §4"}, "[8]": {"assay": "Drug level in Sprague-Dawley rat liver at 5 mg/kg, po after 24 hrs", "format": "ADME, organism-based", "parameters": "dose 5 mg/kg, route oral", "details": "read-out: Drug uptake", "outline": "(§5)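 Single oral dose of 5 mg/kg in 10% Tween vehicle; n = 3 for rat and n = 2 for dog. Liver drug concentration was measured at 24 h in rat and at 26 h in dog.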"}, "[9]": {"assay": "Clearance in Beagle dog at 2 mg/kg, iv", "format": "ADME, organism-based, Canis lupus familiaris", "parameters": "dose 2 mg/kg, route intravenous", "details": "in vivo", "outline": "as §2"}, "[10]": {"assay": "Half life in Beagle dog at 2 mg/kg, iv", "format": "ADME, organism-based, Canis lupus familiaris", "parameters": "dose 2 mg/kg, route intravenous", "details": "in vivo", "outline": "as §2"}, "[11]": {"assay": "Bioavailability in Beagle dog at 2 mg/kg, iv and 5 mg/kg, po", "format": "ADME, organism-based, Canis lupus familiaris", "details": "in vivo", "outline": "as §3"}, "[12]": {"assay": "Cmax in Beagle dog at 5 mg/kg, po", "format": "ADME, organism-based, Canis lupus familiaris", "parameters": "dose 5 mg/kg, route oral", "details": "in vivo", "outline": "as §4"}, "[13]": {"assay": "AUC in Beagle dog at 5 mg/kg, po", "format": "ADME, organism-based, Canis lupus familiaris", "parameters": "dose 5 mg/kg, route oral", "details": "plasma", "outline": "as §4"}, "[14]": {"assay": "Drug level in Beagle dog liver at 5 mg/kg, po after 2 hrs", "format": "ADME, organism-based, Canis lupus familiaris", "parameters": "dose 5 mg/kg, route oral", "details": "read-out: Drug uptake", "outline": "as §4"}, "[15]": {"assay": "Drug level in Beagle dog liver at 5 mg/kg, po after 26 hrs", "format": "ADME, organism-based, Canis lupus familiaris", "parameters": "dose 5 mg/kg, route oral", "details": "read-out: Drug uptake", "outline": "as §5"}, "[16]": {"assay": "Cmax in rhesus monkey at 5 mg/kg, po", "format": "ADME, organism-based, Macaca mulatta", "parameters": "dose 5 mg/kg, route oral", "details": "in vivo", "outline": "(§6)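 Rhesus monkey oral PK: 5 mg/kg PO in 10% Tween, n = 2.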"}, "[17]": {"assay": "AUC in rhesus monkey at 5 mg/kg, po", "format": "ADME, organism-based, Macaca mulatta", "parameters": "dose 5 mg/kg, route oral", "details": "plasma", "outline": "as §6"}, "[18]": {"assay": "Selectivity ratio Ki for HCV NS3/4A protease to Ki for trypsin"}, "[19]": {"assay": "Selectivity ratio Ki for HCV NS3/4A protease to Ki for chymotrypsin"}, "[20]": {"assay": "Inhibition of HCV NS3/4A protease expressed Escherichia coli after 1 hr by time-resolved fluorescence assay", "parameters": "species or system Hepacivirus hominis", "outline": "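Binding assay against genotype 1b HCV NS3/4A protease, read by time-resolved fluorescence; potency expressed as Ki.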"}, "[21]": {"assay": "Drug level in Sprague-Dawley rat liver at 5 mg/kg, po after 4 hrs", "format": "ADME, organism-based", "parameters": "dose 5 mg/kg, route oral", "details": "read-out: Drug uptake", "outline": "(§7)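 Rat PK screen: 5 mg/kg given orally in PEG400, n = 2; plasma AUC calculated from a 4 h experiment, and liver concentration measured at 4 h after dosing.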"}, "[22]": {"assay": "AUC in Sprague-Dawley rat plasma at 5 mg/kg, po after 4 hrs", "format": "ADME, organism-based", "parameters": "time < 4 hr, dose 5 mg/kg, route oral", "outline": "as §7"}, "[23]": {"test_system": "Hepatitis C virus", "assay": "Antiviral activity against HCV2a infected in human HuH7 cells assessed as inhibition of viral replication after 24 hrs in presence of 10% fetal bovine serum", "format": "functional, organism-based, Hepacivirus hominis", "details": "genotype 2a, Huh-7, 24 h", "outline": "as §1"}, "[24]": {"assay": "Clearance in rhesus monkey at 1 mg/kg, iv", "details": "in vivo"}, "[25]": {"assay": "Half life in rhesus monkey at 1 mg/kg, iv", "details": "in vivo"}, "[26]": {"assay": "Bioavailability in rhesus monkey at 1 mg/kg, iv and 5 mg/kg, po", "details": "in vivo"}}, "data": [{"smiles": "C=C[C@@H]1C[C@]1(NC(=O)[C@@H]1C[C@@H]2CN1C(=O)[C@H](C1CCCCC1)NC(=O)OCC(C)(C)CCCc1cc3c(nccc3cc1OC)O2)C(=O)NS(=O)(=O)C1CC1", "values": [{"measurement": "IC50", "setting": "[1]", "result": 4, "unit": "nM"}, {"measurement": "IC50", "setting": "[2]", "result": 11, "unit": "nM"}, {"measurement": "clearance", "setting": "[3]", "result": 3.4, "unit": "mL/min/kg"}, {"measurement": "half-life", "setting": "[4]", "result": 5.7, "unit": "h"}, {"measurement": "bioavailability", "setting": "[5]", "result": 37, "unit": "%"}, {"measurement": "Cmax", "setting": "[6]", "result": 4.4, "unit": "µM"}, {"measurement": "AUC", "setting": "[7]", "result": 12.1, "unit": "µM·h"}, {"measurement": "concentration at 24 h", "setting": "[8]", "result": 9.9, "unit": "µM"}, {"measurement": "clearance", "setting": "[9]", "result": 3.6, "unit": "mL/min/kg"}, {"measurement": "half-life", "setting": "[10]", "result": 2.5, "unit": "h"}, {"measurement": "bioavailability", "setting": "[11]", "result": 41, "unit": "%"}, {"measurement": "Cmax", "setting": "[12]", "result": 4, "unit": "µM"}, {"measurement": "AUC", "setting": "[13]", "result": 12.4, "unit": "µM·h"}, {"measurement": "concentration at 2 h", "setting": "[14]", "result": 54, "unit": "µM"}, {"measurement": "concentration at 26 h", "setting": "[15]", "result": 10.3, "unit": "µM"}, {"measurement": "Cmax", "setting": "[16]", "result": 0.3, "unit": "µM"}, {"measurement": "AUC", "setting": "[17]", "result": 1.2, "unit": "µM·h"}, {"measurement": "Ratio Ki", "setting": "[18]", "result": "> 50000"}, {"measurement": "Ratio Ki", "setting": "[19]", "result": "> 50000"}, {"measurement": "Ki", "setting": "[20]", "result": 0.02, "unit": "nM"}, {"measurement": "concentration at 4 h", "setting": "[21]", "result": 23, "unit": "µM"}, {"measurement": "AUC at 4 h", "setting": "[22]", "result": 11.8, "unit": "µM·h"}, {"measurement": "IC50", "setting": "[23]", "result": 5, "unit": "nM"}, {"measurement": "clearance", "setting": "[24]", "result": 8.3, "unit": "mL/min/kg"}, {"measurement": "half-life", "setting": "[25]", "result": 1.3, "unit": "h"}, {"measurement": "bioavailability", "setting": "[26]", "result": 9, "unit": "%"}]}]}
